Laboratory results reported in ChEMBL document CHEMBL3244321, “Nitramino acids. Synthesis and biological evaluation of 1-nitroproline, 1-nitropipecolic acid, and N-nitrosarcosine” (J Med Chem, 1977).
Calls of active or inactive are those of the source. The rule behind the calls is not given here.

Legend:
[1] = test system: Pseudomonas aeruginosa; test: Antibacterial activity against Pseudomonas aeruginosa ATCC 27853 assessed as inhibition of bacterial growth at up to 100 ug/ml after 7 hrs by spectrophotometer; type: functional, organism-based
In short: (§1)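 Tested at 10, 25, 50 and 100 µg/mL in Mueller-Hinton broth at 37 °C with rotary shaking at 150 rpm. Incubation was 16 h for E. coli and 7 h for P. aeruginosa. Growth was read turbidimetrically at 600 nm.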

[2] = test system: Escherichia coli; test: Antibacterial activity against Escherichia coli ATCC 25922 assessed as inhibition of bacterial growth at up to 100 ug/ml after 16 hrs by spectrophotometer; type: functional, organism-based; in short: as §1
[3] = test system: Mycolicibacterium smegmatis; test: Antibacterial activity against Mycobacterium smegmatis H607 assessed as inhibition of bacterial growth up to 100 ug/ml after 22 hrs by spectrophotometer; type: functional, organism-based
In short: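 Sauton synthetic medium, with compound at 10, 25, 50 and 100 µg/mL. Incubated 22 h at 37 °C with rotary shaking at 150 rpm. Growth was measured turbidimetrically at 600 nm.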

[4] = test system: Candida albicans; test: Antifungal activity against Candida albicans clinical isolate assessed as inhibition of fungal growth up to 100 ug/ml after 16 hrs by spectrophotometer; type: functional, organism-based
In short: (§2)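 Yeast nitrogen base (pH 7.0), with compound at 10, 25, 50 and 100 µg/mL. Incubated 16 h at 37 °C with 150 rpm rotary shaking. Turbidity was read at 600 nm.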

[5] = Acute toxicity in ip dosed Swiss-Webster mouse measured after 72 hrs; type: organism-based; settings: in vivo
[6] = test system: Candida albicans; test: Antifungal activity against Candida albicans ATCC 11651 assessed as inhibition of fungal growth up to 100 ug/ml after 16 hrs by spectrophotometer; type: functional, organism-based; in short: as §2
[7] = test system: Salmonella typhimurium; test: Mutagenicity in Salmonella typhimurium TA100 assessed as revertant colonies at 300 umol incubated under anaerobic conditions for 16 to 17 hrs followed by 48 hrs under aerobic conditions by Ames test in presence of Sprague-Dawley rat liver S9 fraction; type: toxicity, organism-based; settings: salmonella enterica subsp. enterica serovar typhimurium
In short: (§3)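 Ames plate-incorporation assay. Overnight TA-100 nutrient-broth culture, about 10^7 cells per plate. Compound solutions were adjusted to pH 7 and filter-sterilized, then mixed in a histidine-biotin-limited agar overlay on minimal glucose agar, with or without S-9. S-9 was the 9000g supernatant of 25% liver homogenate in 0.15 M KCl from phenobarbital-treated male Sprague-Dawley rats. Plates were incubated aerobically at 37 °C in the dark for 2 days, or anaerobically (Gas-Pak) for 16-17 h and then aerobically for 48 h. Revertants were counted in triplicate and averaged. Matched vehicle/condition background was subtracted.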

[8] = test system: Salmonella typhimurium; test: Mutagenicity in Salmonella typhimurium TA100 assessed as revertant colonies at 300 umol incubated under aerobic conditions in dark for 2 days by Ames test; type: toxicity, organism-based; settings: salmonella enterica subsp. enterica serovar typhimurium, 48 h; in short: as §3
[9] = test system: Salmonella typhimurium; test: Mutagenicity in Salmonella typhimurium TA100 assessed as revertant colonies at 300 umol incubated under anaerobic conditions for 16 to 17 hrs followed by 48 hrs under aerobic conditions by Ames test; type: toxicity, organism-based; settings: salmonella enterica subsp. enterica serovar typhimurium; in short: as §3
[10] = test system: Salmonella typhimurium; test: Mutagenicity in Salmonella typhimurium TA100 assessed as revertant colonies at 300 umol incubated under aerobic conditions in dark for 2 days by Ames test in presence of Sprague-Dawley rat liver S9 fraction; type: toxicity, organism-based; settings: salmonella enterica subsp. enterica serovar typhimurium, s9, 48 h; in short: as §3

Structure (SMILES) | inhibition [1] | inhibition [2] | inhibition [3] | inhibition [4] | LD50 at 72 h [5] [µmol/kg] | inhibition [6] | Activity [7] | Activity [8] | Activity [9] | Activity [10]
O=C(O)[C@H]1CCCN1[N+](=O)[O-] | inactive | inactive | inactive | inactive | 1390 | inactive |  |  |  | 
O=C(O)[C@@H]1CCCN1[N+](=O)[O-] | inactive | inactive | inactive | inactive | 1170 | inactive | Non-toxic | Non-toxic | Non-toxic | Non-toxic
O=C(O)C1CCCCN1[N+](=O)[O-] (racemic) | inactive | inactive | inactive | inactive | 2100 | inactive | Non-toxic | Non-toxic | Non-toxic | Non-toxic
